High-throughput results: PubChem BioAssay, several laboratories
This is a sample that favours compounds with a hit; in the whole collection about 1.6% have one here.
Pf gamet viab = kills late stage P. falciparum gametocytes | P. falciparum stage V gametocytes, ATP luminescence, 24 h | 150,000 compounds, 0.065% hits | inhibition, % at 10.9 µM;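 active = inhibition above the mean plus 3 SD of compounds within the control limits, set per campaign, cut at about 38% in these data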;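 also: 0% = DMSO wells and 100% = medium only without gametocytes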
Wee1 stabilizer = inhibitors of human Wee1 degradation | reporter increase, % at 5 µM | AID 1321 | 220,000 compounds, 1.2% hits | HeLa Luc-Wee1K328M stability, luciferase luminescence; 100% = proteasome inhibitor MG132 effect | P30291;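 active = activation above the mean of all tested compounds plus 3 SD, set per screening run, cut at about 8.8% in these data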;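 also: cells exposed to compound for 20 h before luminescence read; 0% = DMSO alone and 100% = MG132 at 30 µM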
TNF death inh = blocks TNF-alpha induced death of Jurkat FADD-/- cells. Jurkat FADD-/- TNF necroptosis rescue, ATP luminescence, 24 h; 0 = TNF only, 100 = no-TNF cells. activation (protection from cell death), % at 10 µM. 220,000 compounds, 0.068% hits;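 active = activation, meaning protection from cell death, of at least 50% relative to plate controls; inactive = activation below 50%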;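 also: necroptosis triggered by 40 ng/mL TNF-alpha added together with compound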
MDM2 E3 inh = inhibitors of human Mdm2 E3 ubiquitin ligase | cell-based MDM2 ubiquitination luciferase reporter, 2 h; 0 = plate control, 100 = twice control, blank-subtracted | signal enhancement, % at 5 µM | 210,000 compounds, 0.11% hits;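 active = signal enhancement of 30% or more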;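 also: luminescence tracks abundance of the self-degrading MDM2-luciferase fusion protein; higher signal means inhibition of MDM2 E3 ligase activity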
Target sequence (Q00987 whole entry, looked up, the tested form may be a part): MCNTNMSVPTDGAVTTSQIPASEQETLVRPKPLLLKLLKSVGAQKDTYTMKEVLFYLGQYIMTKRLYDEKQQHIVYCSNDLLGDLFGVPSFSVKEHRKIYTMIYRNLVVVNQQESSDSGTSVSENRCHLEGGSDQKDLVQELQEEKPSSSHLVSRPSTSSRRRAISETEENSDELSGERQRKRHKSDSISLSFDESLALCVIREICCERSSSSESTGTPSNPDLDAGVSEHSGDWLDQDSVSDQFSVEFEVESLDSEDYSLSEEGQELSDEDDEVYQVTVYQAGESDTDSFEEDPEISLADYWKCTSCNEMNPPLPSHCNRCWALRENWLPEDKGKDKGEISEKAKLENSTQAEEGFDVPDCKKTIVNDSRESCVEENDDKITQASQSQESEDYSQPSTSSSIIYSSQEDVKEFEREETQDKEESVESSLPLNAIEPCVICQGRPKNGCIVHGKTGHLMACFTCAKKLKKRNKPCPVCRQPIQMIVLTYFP
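Assay system: stable mammalian line carrying autodegrading MDM2–luciferase fusion reporter; amount: 2000 cells seeded into each well; buffer or medium: DMEM; benchmarks: plate control and blank wells; signal: luciferase luminescence; timing: 2 h compound exposure at 37 °C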
zVAD death inh = blocks zVAD induced death of L929 cells. L929 zVAD necroptosis rescue, ATP luminescence, 24 h; with zVAD 60 µM. viability rescue, % at 10 µM. 220,000 compounds, 0.38% hits. AID 1377;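 active = activation, scaled between plate controls, above about 75%, limit read from the data; inactive = activation under that limit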;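 also: 0% = zVAD with DMSO and 100% = DMSO alone without zVAD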
Wee1 degr conf = human Wee1 degradation inhibition, confirmation; shares compounds with Wee1 stabilizer; 1,100 compounds, 4% hits; HeLa Luc-Wee1K328M degradation, luminescence; vehicle 0%, proteasome-blocked wells 100%; activation, % at 5 µM; AID 1410; in the data active = activation above about 8.9%
Active calls of the source: *; x = no result given.

SMILES	Pf gamet viab	Wee1 stabilizer	TNF death inh	MDM2 E3 inh	zVAD death inh	Wee1 degr conf
O=C(/C=C/c1ccc(Cl)c(Cl)c1)N1CCc2ccccc21	x	19.1*	0.5	-10.6	2.7	4.9
CCOC(=O)C1=C(N)n2c(s/c(=C\c3ccncc3)c2=O)=C(C(=O)OCC)C1c1ccncc1 (centres undefined)	1.4	-0.4	-2.1	-8.2	-0.3	x
CC(=O)N(C)c1ccc(N=Nc2c(C)[nH]n(C(N)=S)c2=O)cc1	x	17.1*	-3.1	-39.9	-0.1	2.3
CN(Cc1ccsc1)C(=O)CCc1nnc(Cc2c[nH]c3ccccc23)o1	-0.1	3.3	0.7	-11.7	-2.0	x
COc1ccc(C(c2nnnn2Cc2ccccc2)N2CCN(c3ccccc3)CC2)cc1 (centres undefined)	-7.4	1.6	0.3	x	-0.4	x
O=C(CC(=O)c1ccccc1O)c1cccc(F)c1	x	10.9*	-6.1	-11.9	0.3	4.5
O=[N+]([O-])c1ccc(Sc2cccc[n+]2[O-])c2nonc12	-30.3	40.0*	-32.8	-69.2	-3.7	43.0*
C#CCOCCOCCOCCNc1nc(N2CCN(C(=O)[C@H](CO)n3cc([C@@H](N)C(C)C)nn3)CC2)nc(N2CCN(C(=O)[C@H](CCCCN)n3cc([C@@H](N)[C@H](C)CC)nn3)CC2)n1	5.5	x	x	x	x	x
COc1ccc(NC(=O)c2nn(C34CC5CC(CC(C5)C3)C4)cc2[N+](=O)[O-])cc1	-9.4	11.1*	2.2	-8.1	13.7	0.3
COc1ccccc1C1C([N+](=O)[O-])=CC([N+](=O)[O-])=CN1C (centres undefined)	-7.2	-1.4	0.3	-2.2	1.6	x
CCCCN(CCCNc1ncnc2nc[nH]c12)c1ccccc1	x	0.3	-3.9	-15.4	6.3	x
COc1ccc(S(=O)(=O)N2CCN(CC(=O)Nc3ccc(F)c(F)c3)CC2)cc1	-2.1	12.1*	2.8	-7.1	0.4	0.6
Cc1nnc(SCc2ccccc2)[nH]c1=O	10.3	-2.5	0.6	-0.9	2.0	x
CCn1c(COc2ccccc2C)nnc1SCC(=O)O	x	-1.6	-2.5	-4.2	0.4	x
Cc1cc(C)nc(N2CCCC(C(=O)Nc3nc4ccc(S(C)(=O)=O)cc4s3)C2)n1 (centres undefined)	x	10.9*	-3.9	-9.0	0.7	-1.6
CC(=O)Nc1ccc(NC(=O)c2cc(C)nn2-c2ccccc2)cc1	13.7	-0.2	-2.2	-0.6	-0.2	x
CC(C)(CNC(=O)C1CCCC1)CNC(=O)C1CCCC1	x	11.5*	0.3	-15.0	0.4	1.8
CNC(=O)COC(=O)COc1ccc2c(C)cc(=O)oc2c1	3.1	-2.2	0.4	-5.1	1.5	x
CCOc1ccc(NC2c3ccccc3C(=O)N2Cc2ccc3c(c2)OCO3)cc1 (centres undefined)	x	-1.4	3.5	-14.7	-0.3	x
CN1CCN(c2oc(Cc3cccc4ccccc34)nc2C#N)CC1	14.1	13.0*	0.3	-11.8	-0.8	0.3
O=C(N=Nc1c(O)[nH]c2ccc(Br)cc12)c1ccccc1-n1cccc1	x	11.8*	-17.8	-11.0	-0.8	21.1*
COc1ccc(NC(=O)c2onc(C)c2Cl)cc1	-7.6	17.0*	-0.3	-1.3	-0.4	-1.4
Cc1nc(Nc2ccccc2Cl)sc1C(=O)Nc1ccccc1	19.9	16.8*	5.3	-8.5	5.4	2.1
O=[N+]([O-])c1cccc(N/N=C/c2cccc(O)c2O)c1	-17.1	11.5*	-3.6	-4.7	-0.2	-2.9
CCn1cc(C(=O)O)c(=O)c2cc(F)c(N3CCNCC3)cc21	x	-0.4	0.8	x	2.5	x
SMILES	Pf gamet viab	Wee1 stabilizer	TNF death inh	MDM2 E3 inh	zVAD death inh	Wee1 degr conf
CC(C)Cn1c(N)c(C(=O)COC(=O)c2ccc([N+](=O)[O-])o2)c(=O)n(C)c1=O	x	15.7*	-5.9	-7.5	-0.8	3.1
CN(Cc1ccsc1)C(=O)CCc1nnc(CCCc2ccccc2)o1	6.0	11.2*	-0.1	-0.8	0.2	2.4
CC(=O)N(C)c1ccc(N=Nc2c(C)[nH]n(-c3ccccc3)c2=O)cc1	5.4	x	x	x	x	x
O=C(CC(=O)c1ccccc1O)c1ccc(F)cc1	x	0.4	-7.9	-4.5	0.2	x
CCOC(=O)C1=c2/c(=C/c3ccncc3)c(N)c(C(=O)OC)n2C(=O)C(c2ccncc2)S1 (centres undefined)	-3.1	19.1*	-4.7	-20.5	-1.6	1.1
N#CCCn1c(O)c(N=NC(=O)CNC(=O)c2cccs2)c2ccccc21	6.2	15.3*	0.5	-6.3	0.1	-0.5
CC(=O)Nc1ccc(N2CCCCC2)cc1	x	11.9*	-1.1	-7.9	-0.2	2.0
Cc1cc(F)ccc1NC(=O)c1ccc(NS(=O)(=O)c2cc(C(C)(C)C)ccc2C)cc1	-3.4	13.4*	1.6	-25.3	0.8	0.7
CC(=C/c1ccccc1)/C=N/NC(=O)c1ccccn1	4.1	32.4*	-7.8	-68.2	-1.4	-2.5
CN1/C(=C\C(=O)COC(=O)CNC(=O)c2ccccc2F)C(C)(C)c2ccccc21	-10.2	23.1*	-0.2	3.1	0.6	-0.7
COc1ccc(-c2nc(NC(=O)c3n[nH]c(=O)c4ccccc34)sc2C)cc1	2.5	31.6*	1.2	-11.4	0.0	-3.4
CC(=O)Nc1ccc(N2CCCC2)cc1	x	-0.4	-0.5	-10.3	0.0	x
CC(C)CC(=O)NC(c1ccccc1Cl)c1c(O)ccc2ccccc12 (centres undefined)	x	20.8*	1.9	-4.7	-0.3	1.6
CN(C)c1ccc(/C=C/c2nnnn2-c2ccccc2)cc1	-25.6	11.7*	2.7	-5.0	0.5	4.3
Cc1cccc(C(=O)O/N=C(\N)Cc2ccc([N+](=O)[O-])cc2)c1	x	1.8	-3.8	-14.3	0.3	x
COc1ccc(Cc2nc(-c3cccs3)no2)cc1OC	x	1.7	-0.3	-6.0	-0.2	x
N=C(N)N=Nc1c(O)[nH]c2ccc(Br)cc12	4.8	0.5	-1.5	-30.2	5.8	x
CCCCN1CC2([N+](=O)[O-])C=CC(=O)C([N+](=O)[O-])(C1)C2CC(=O)c1ccccc1 (centres undefined)	0.9	0.2	0.2	-16.2	0.9	x
CC(=O)N1CCc2cc(N=NC3=C(O)CC(C)(C)CC3=O)ccc21	7.4	17.2*	-0.5	-16.2	0.1	-1.1
CCOC(=O)C1=C(C)N(c2ccccc2)C(=O)/C1=C\c1ccco1	x	1.5	-0.3	-0.7	0.4	x
O=C(c1ccc(Cl)cc1)c1ccc(Oc2cc(NN3CCCCC3)c([N+](=O)[O-])cc2[N+](=O)[O-])cc1	22.1	x	x	x	x	x
Cc1ccc(-c2nnn(CC(=O)NCc3ccccc3)n2)c(-n2cnnn2)c1	x	2.0	0.3	-9.7	0.5	x
Cc1ccc(/C=c2\s/c(=C(/C#N)C(=O)N3CCCC3)n(Cc3ccco3)c2=O)s1	-30.3	5.0	-0.1	-12.5	-0.3	x
COc1cc(NC(=O)c2n[nH]c(=O)c3ccccc23)cc(OC)c1	-1.0	-1.0	0.0	x	0.1	x
CN(C)c1oc(-c2ccccc2Cl)nc1S(=O)(=O)c1ccccc1	x	1.1	-0.4	-15.4	-0.3	x
OC(COCC(F)(F)C(F)(F)C(F)(F)C(F)F)Cn1c2ccccc2c2ccccc21 (centres undefined)	-2.6	10.9*	6.3	-5.8	49.4	-0.1
O=C(Nc1cccc2ccccc12)c1nn(C23CC4CC(CC(C4)C2)C3)cc1[N+](=O)[O-]	x	-0.5	2.2	-16.0	0.6	x
